Data set [1] is described as follows: Chemical stability in presence of snake venom phosphodiesterase 1 assessed as oligonucleotide degradation after 120 mins by PAGE. Format: physicochemical. As to conditions: 2 h.
Data set [2] can be described thus: Chemical stability in presence of 80% (v/v) human serum assessed as intact compound remaining after 8 hrs by PAGE. Format: physicochemical. Conditions: read-out: Stability. The method in brief:
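Aptamer incubated in 80% v/v human serum at 37 °C for 8 h; intact full-length aptamer remaining quantified.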

In a further data set the target is Prothrombin (Homo sapiens, UniProt P00734). Kind of data set: Binding affinity to human thrombin after 30 mins by non-equilibrium capillary electrophoresis. In a few lines: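 Capillary electrophoresis of aptamer–thrombin mixtures: aptamer 1 nM with thrombin 4 nM in 20 mM Tris-HCl (1 mM MgCl2) pH 7.4 sample buffer; running buffer 100 mM sodium borate pH 8.35; separation +12 kV, injection 0.5 psi × 7.8 s. Kd derived from binding saturation curves over varied thrombin concentrations.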

`C=C1NC(=O)C(C)=CN1[C@H]1C[C@H](OP(=O)(O)OC[C@H]2O[C@@H](n3cnc4c(=O)[nH]c(N)nc43)[C@H](O)[C@@H]2OP(=O)(O)OC[C@H]2O[C@@H](n3cnc4c(N)ncnc43)[C@H](O)[C@@H]2OP(=O)(O)OC[C@H]2O[C@@H](n3ccc(N)nc3=O)[C@H](O)[C@@H]2OP(=O)(O)OC[C@H]2O[C@@H](n3cc(C)c(=O)[nH]c3=O)C[C@@H]2OP(=O)(O)OC[C@]23O[C@@H](n4cc(C)c(=O)[nH]c4=O)[C@H](OCOC2c2ccccc2)[C@@H]3O)[C@@H](COP(=O)(O)O[C@H]2[C@@H](O)[C@H](n3cnc4c(=O)[nH]c(N)nc43)O[C@@H]2COP(=O)(O)O[C@H]2[C@@H](O)[C@H](n3cnc4c(=O)[nH]c(N)nc43)O[C@@H]2COP(=O)(O)O[C@H]2[C@@H](O)[C@H](n3cnc4c(=O)[nH]c(N)nc43)O[C@@H]2COP(=O)(O)O[C@H]2[C@@H](O)[C@H](n3cnc4c(=O)[nH]c(N)nc43)O[C@@H]2COP(=O)(O)O[C@H]2C[C@H](n3cc(C)c(=O)[nH]c3=O)O[C@@H]2COP(=O)(O)O[C@H]2C[C@H](n3cc(C)c(=O)[nH]c3=O)O[C@@H]2COP(=O)(O)O[C@H]2[C@@H](O)[C@H](n3cnc4c(=O)[nH]c(N)nc43)O[C@@H]2COP(=O)(O)O[C@H]2[C@@H](O)[C@H](n3cnc4c(=O)[nH]c(N)nc43)O[C@@H]2COP(=O)(O)O[C@H]2[C@@H](O)[C@H](n3cnc4c(N)ncnc43)O[C@@H]2COP(=O)(O)O[C@H]2[C@@H](O)[C@H](n3ccc(N)nc3=O)O[C@@H]2COP(=O)(O)O[C@H]2[C@@H](O)[C@H](n3cnc4c(=O)[nH]c(N)nc43)O[C@@H]2COP(=O)(O)O[C@H]2[C@@H](O)[C@H](n3cnc4c(=O)[nH]c(N)nc43)O[C@@H]2COP(=O)(O)O[C@H]2[C@@H](O)[C@H](n3cnc4c(=O)[nH]c(N)nc43)O[C@@H]2COP(=O)(O)O[C@H]2[C@@H](O)[C@H](n3cnc4c(N)ncnc43)O[C@@H]2COP(=O)(O)O[C@H]2C[C@H](n3cc(C)c(=O)[nH]c3=O)O[C@@H]2COP(=O)(O)O[C@H]2[C@@H](O)[C@H](n3cnc4c(=O)[nH]c(N)nc43)O[C@@H]2COP(=O)(O)O[C@H]2[C@@H](O)[C@H](n3cnc4c(=O)[nH]c(N)nc43)O[C@@H]2COP(=O)(O)O[C@H]2C[C@H](n3cc(C)c(=O)[nH]c3=O)O[C@@H]2COP(=O)(O)O[C@H]2[C@@H](O)[C@H](n3cnc4c(=O)[nH]c(N)nc43)O[C@@H]2COP(=O)(O)O[C@H]2[C@@H](O)[C@H](n3ccc(N)nc3=O)O[C@@H]2COP(=O)(O)O[C@H]2[C@@H](O)[C@H](n3ccc(N)nc3=O)O[C@@H]2COP(=O)(O)O[C@H]2C[C@H](n3cc(C)c(=O)[nH]c3=O)O[C@@H]2COP(=O)(O)O[C@H]2[C@@H](O)[C@H](n3cnc4c(=O)[nH]c(N)nc43)O[C@@H]2COP(=O)(O)O[C@H]2[C@@H](O)[C@H](n3cnc4c(N)ncnc43)O[C@@H]2COc2ccc3c(c2)Oc2cc(O)ccc2C32OC(=O)c3ccccc32)O1` (stereo partly drawn): in data set [1], the Stability result is on record as “Stable”. In addition, in data set [2], the remaining at 8 h worked out at 20%. Besides, binding on Prothrombin was characterised by a dissociation constant (Kd) of 280 pM.

For the compound `C=C1NC(=O)C(C)=CN1[C@H]1C[C@H](OP(=O)(O)OC[C@H]2O[C@@H](n3cnc4c(=O)[nH]c(N)nc43)[C@H](O)[C@@H]2OP(=O)(O)OC[C@H]2O[C@@H](n3cnc4c(N)ncnc43)[C@H](O)[C@@H]2OP(=O)(O)OC[C@H]2O[C@@H](n3ccc(N)nc3=O)[C@H](O)[C@@H]2OP(=O)(O)OC[C@H]2O[C@@H](n3cc(C)c(=O)[nH]c3=O)C[C@@H]2O)[C@@H](COP(=O)(O)O[C@H]2[C@@H](O)[C@H](n3cnc4c(=O)[nH]c(N)nc43)O[C@@H]2COP(=O)(O)O[C@H]2[C@@H](O)[C@H](n3cnc4c(=O)[nH]c(N)nc43)O[C@@H]2COP(=O)(O)O[C@H]2[C@@H](O)[C@H](n3cnc4c(=O)[nH]c(N)nc43)O[C@@H]2COP(=O)(O)O[C@H]2[C@@H](O)[C@H](n3cnc4c(=O)[nH]c(N)nc43)O[C@@H]2COP(=O)(O)O[C@H]2C[C@H](n3cc(C)c(=O)[nH]c3=O)O[C@@H]2COP(=O)(O)O[C@H]2C[C@H](n3cc(C)c(=O)[nH]c3=O)O[C@@H]2COP(=O)(O)O[C@H]2[C@@H](O)[C@H](n3cnc4c(=O)[nH]c(N)nc43)O[C@@H]2COP(=O)(O)O[C@H]2[C@@H](O)[C@H](n3cnc4c(=O)[nH]c(N)nc43)O[C@@H]2COP(=O)(O)O[C@H]2[C@@H](O)[C@H](n3cnc4c(N)ncnc43)O[C@@H]2COP(=O)(O)O[C@H]2[C@@H](O)[C@H](n3ccc(N)nc3=O)O[C@@H]2COP(=O)(O)O[C@H]2[C@@H](O)[C@H](n3cnc4c(=O)[nH]c(N)nc43)O[C@@H]2COP(=O)(O)O[C@H]2[C@@H](O)[C@H](n3cnc4c(=O)[nH]c(N)nc43)O[C@@H]2COP(=O)(O)O[C@H]2[C@@H](O)[C@H](n3cnc4c(=O)[nH]c(N)nc43)O[C@@H]2COP(=O)(O)O[C@H]2[C@@H](O)[C@H](n3cnc4c(N)ncnc43)O[C@@H]2COP(=O)(O)O[C@H]2C[C@H](n3cc(C)c(=O)[nH]c3=O)O[C@@H]2COP(=O)(O)O[C@H]2[C@@H](O)[C@H](n3cnc4c(=O)[nH]c(N)nc43)O[C@@H]2COP(=O)(O)O[C@H]2[C@@H](O)[C@H](n3cnc4c(=O)[nH]c(N)nc43)O[C@@H]2COP(=O)(O)O[C@H]2C[C@H](n3cc(C)c(=O)[nH]c3=O)O[C@@H]2COP(=O)(O)O[C@H]2[C@@H](O)[C@H](n3cnc4c(=O)[nH]c(N)nc43)O[C@@H]2COP(=O)(O)O[C@H]2[C@@H](O)[C@H](n3ccc(N)nc3=O)O[C@@H]2COP(=O)(O)O[C@H]2[C@@H](O)[C@H](n3ccc(N)nc3=O)O[C@@H]2COP(=O)(O)O[C@H]2C[C@H](n3cc(C)c(=O)[nH]c3=O)O[C@@H]2COP(=O)(O)O[C@H]2[C@@H](O)[C@H](n3cnc4c(=O)[nH]c(N)nc43)O[C@@H]2COP(=O)(O)O[C@H]2[C@@H](O)[C@H](n3cnc4c(N)ncnc43)O[C@@H]2COc2ccc3c(c2)Oc2cc(O)ccc2C32OC(=O)c3ccccc32)O1` (stereo partly drawn), the Stability result in data set [1] is on record as “Unstable”. Further, the remaining at 8 h in data set [2] is 0%. At Prothrombin, the Kd (in general, the free concentration of one partner at which half of the binding sites on the other are occupied at equilibrium, for simple one-to-one binding) is 250 pM.

Consider `C=C1NC(=O)C(C)=CN1[C@H]1C[C@H](OP(=O)(O)OC[C@H]2O[C@@H](n3cnc4c(=O)[nH]c(N)nc43)[C@H](O)[C@@H]2OP(=O)(O)OC[C@H]2O[C@@H](n3cnc4c(N)ncnc43)[C@H](O)[C@@H]2OP(=O)(O)OC[C@H]2O[C@@H](n3ccc(N)nc3=O)[C@H](O)[C@@H]2OP(=O)(O)OC[C@H]2O[C@@H](n3cc(C)c(=O)[nH]c3=O)C[C@@H]2OP(=O)(O)OC[C@@]23COCO[C@@H]([C@H](n4cc(C)c(=O)[nH]c4=O)O2)[C@@H]3O)[C@@H](COP(=O)(O)O[C@H]2[C@@H](O)[C@H](n3cnc4c(=O)[nH]c(N)nc43)O[C@@H]2COP(=O)(O)O[C@H]2[C@@H](O)[C@H](n3cnc4c(=O)[nH]c(N)nc43)O[C@@H]2COP(=O)(O)O[C@H]2[C@@H](O)[C@H](n3cnc4c(=O)[nH]c(N)nc43)O[C@@H]2COP(=O)(O)O[C@H]2[C@@H](O)[C@H](n3cnc4c(=O)[nH]c(N)nc43)O[C@@H]2COP(=O)(O)O[C@H]2C[C@H](n3cc(C)c(=O)[nH]c3=O)O[C@@H]2COP(=O)(O)O[C@H]2C[C@H](n3cc(C)c(=O)[nH]c3=O)O[C@@H]2COP(=O)(O)O[C@H]2[C@@H](O)[C@H](n3cnc4c(=O)[nH]c(N)nc43)O[C@@H]2COP(=O)(O)O[C@H]2[C@@H](O)[C@H](n3cnc4c(=O)[nH]c(N)nc43)O[C@@H]2COP(=O)(O)O[C@H]2[C@@H](O)[C@H](n3cnc4c(N)ncnc43)O[C@@H]2COP(=O)(O)O[C@H]2[C@@H](O)[C@H](n3ccc(N)nc3=O)O[C@@H]2COP(=O)(O)O[C@H]2[C@@H](O)[C@H](n3cnc4c(=O)[nH]c(N)nc43)O[C@@H]2COP(=O)(O)O[C@H]2[C@@H](O)[C@H](n3cnc4c(=O)[nH]c(N)nc43)O[C@@H]2COP(=O)(O)O[C@H]2[C@@H](O)[C@H](n3cnc4c(=O)[nH]c(N)nc43)O[C@@H]2COP(=O)(O)O[C@H]2[C@@H](O)[C@H](n3cnc4c(N)ncnc43)O[C@@H]2COP(=O)(O)O[C@H]2C[C@H](n3cc(C)c(=O)[nH]c3=O)O[C@@H]2COP(=O)(O)O[C@H]2[C@@H](O)[C@H](n3cnc4c(=O)[nH]c(N)nc43)O[C@@H]2COP(=O)(O)O[C@H]2[C@@H](O)[C@H](n3cnc4c(=O)[nH]c(N)nc43)O[C@@H]2COP(=O)(O)O[C@H]2C[C@H](n3cc(C)c(=O)[nH]c3=O)O[C@@H]2COP(=O)(O)O[C@H]2[C@@H](O)[C@H](n3cnc4c(=O)[nH]c(N)nc43)O[C@@H]2COP(=O)(O)O[C@H]2[C@@H](O)[C@H](n3ccc(N)nc3=O)O[C@@H]2COP(=O)(O)O[C@H]2[C@@H](O)[C@H](n3ccc(N)nc3=O)O[C@@H]2COP(=O)(O)O[C@H]2C[C@H](n3cc(C)c(=O)[nH]c3=O)O[C@@H]2COP(=O)(O)O[C@H]2[C@@H](O)[C@H](n3cnc4c(=O)[nH]c(N)nc43)O[C@@H]2COP(=O)(O)O[C@H]2[C@@H](O)[C@H](n3cnc4c(N)ncnc43)O[C@@H]2COc2ccc3c(c2)Oc2cc(O)ccc2C32OC(=O)c3ccccc32)O1` (stereo partly drawn), for which the Stability entry in data set [1] was “Stable”. The compound further gave a Kd at Prothrombin of 270 pM.

The record behind these values is ChEMBL document CHEMBL1155379, “Effect of 3'-end capping of aptamer with various 2',4'-bridged nucleotides: Enzymatic post-modification toward a practical use of polyclonal aptamers” (Bioorg Med Chem Lett, 2010).
